Data from ChEMBL document CHEMBL1129056, “Synthesis and in vitro evaluation of new wortmannin esters: potent inhibitors of phosphatidylinositol 3-kinase” (J Med Chem, 1996).
In brackets after ≈: the same amount, converted by molar mass.

Experiments:
[1] = Inhibition of Phosphatidylinositol 3-kinase from bovine brain; set-up: species or system Bos taurus
Method in brief: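 Purified bovine brain PI 3-kinase with phosphatidylinositol as substrate. Lipid products extracted and separated by TLC with autoradiography. PI-3-P spots scraped and counted by liquid scintillation.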

CCRF-CEM = assay: Cytotoxicity in rapidly proliferating CCRF-CEM cell lines after 72 hr exposure; type: functional, Homo sapiens

CCC(=O)O[C@@H]1C[C@]2(C)C(O)CC[C@H]2C2=C1[C@]1(C)c3c(coc3C2=O)C(=O)O[C@@H]1COC (some centres undefined)
IC50 [1]: 0.38 ng/mL (≈ 0.855 nM)
CT50 (CCRF-CEM): 0.2 µg/mL

COC[C@H]1OC(=O)c2coc3c2[C@@]1(C)C1=C(C3=O)[C@@H]2CCC(=O)[C@@]2(C)CC1=O
IC50 [1]: 1.6 ng/mL (≈ 4.16 nM)
CT50 (CCRF-CEM): 2.8 µg/mL

CCCC(=O)O[C@@H]1C[C@]2(C)C(=O)CC[C@H]2C2=C1[C@]1(C)c3c(coc3C2=O)C(=O)O[C@@H]1COC
IC50 [1]: 0.4 ng/mL (≈ 0.876 nM)
CT50 (CCRF-CEM): 0.3 µg/mL

CCC(=O)O[C@@H]1C[C@]2(C)C(OC(C)=O)CC[C@H]2C2=C1[C@]1(C)c3c(coc3C2=O)C(=O)O[C@@H]1COC (some centres undefined)
IC50 [1]: 56.5 ng/mL (≈ 116 nM)
CT50 (CCRF-CEM): 3.1 µg/mL

CCCCC(=O)O[C@@H]1C[C@]2(C)C(=O)CC[C@H]2C2=C1[C@]1(C)c3c(coc3C2=O)C(=O)O[C@@H]1COC
IC50 [1]: 1.2 ng/mL (≈ 2.55 nM)
CT50 (CCRF-CEM): 0.8 µg/mL

COC[C@H]1OC(=O)c2coc3c2[C@@]1(C)C1=C(C3=O)[C@@H]2CCC(=O)[C@@]2(C)C[C@H]1OC(=O)CCl
IC50 [1]: 1.3 ng/mL (≈ 2.81 nM)
CT50 (CCRF-CEM): 0.7 µg/mL

CCC(=O)O[C@@H]1C[C@]2(C)C(=O)CC[C@H]2C2=C1[C@]1(C)c3c(coc3C2=O)C(=O)O[C@@H]1COC
IC50 [1]: 0.6 ng/mL (≈ 1.36 nM)
CT50 (CCRF-CEM): 0.2 µg/mL

COC[C@H]1OC(=O)c2coc3c2[C@@]1(C)C1=C(C3=O)[C@@H]2CCC(=O)[C@@]2(C)C[C@H]1OC(=O)CC(C)C
IC50 [1]: 1.16 ng/mL (≈ 2.47 nM)
CT50 (CCRF-CEM): 0.6 µg/mL

C=CC(=O)O[C@@H]1C[C@]2(C)C(=O)CC[C@H]2C2=C1[C@]1(C)c3c(coc3C2=O)C(=O)O[C@@H]1COC
IC50 [1]: 0.95 ng/mL (≈ 2.16 nM)
CT50 (CCRF-CEM): 0.4 µg/mL

COC[C@H]1OC(=O)c2coc3c2[C@@]1(C)C1=C(C3=O)[C@@H]2CCC(=O)[C@@]2(C)C[C@H]1O
IC50 [1]: 10 ng/mL (≈ 25.9 nM)
CT50 (CCRF-CEM): 2 µg/mL

COC[C@H]1OC(=O)c2coc3c2[C@@]1(C)C1=C(C3=O)[C@@H]2CCC(=O)[C@@]2(C)C[C@H]1OC(C)=O [WORTMANNIN]
IC50 [1]: 1.8 ng/mL (≈ 4.2 nM)
CT50 (CCRF-CEM): 0.9 µg/mL

COC[C@H]1OC(=O)c2coc3c2[C@@]1(C)C1=C(C3=O)[C@@H]2CCC(=O)[C@@]2(C)C[C@H]1OC(=O)Cc1ccccc1
IC50 [1]: 1.53 ng/mL (≈ 3.03 nM)
CT50 (CCRF-CEM): 1 µg/mL
